How the values were obtained:
Assay type in all cases: functional
[1] = system: Pseudomonas aeruginosa; assay: Potentiation of minocycline-induced bactericidal activity in Pseudomonas aeruginosa PAO1 at 0.5 times MIC incubated for 24 hrs in presence of 4 ug/ml minocycline by time kill curve assay relative to control
In short: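 Time-kill. An overnight PAO1 culture was adjusted to 0.5 McFarland in saline and diluted 1:50 in LB. Cells were exposed to the adjuvant at ½× MIC plus fixed minocycline for 24 h at 37 °C. Aliquots taken at intervals were serially diluted in PBS and plated on LB agar; colonies were counted after 20 h at 37 °C. Controls were untreated cells and colistin at 4× MIC.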

[2] = system: Pseudomonas aeruginosa; assay: Potentiation of moxifloxacin-induced antibacterial activity against MDR/XDR Pseudomonas aeruginosa isolate 101885 harboring GyrA T83I mutant assessed as fold reduction in moxifloxacin MIC at 7.5 uM incubated for 18 hrs by broth microdilution method
In short: (§1)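 CLSI broth microdilution. Overnight cultures were set to 0.5 McFarland in saline, diluted 1:50 in Mueller-Hinton broth to a final 5 × 10^5 CFU/mL, and incubated 18 h at 37 °C against 2-fold antibiotic dilutions. A fixed adjuvant level was present throughout. MIC = lowest concentration with no visible turbidity, confirmed at 590 nm. Potentiation = fold drop in antibiotic MIC versus antibiotic alone.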

[3] = system: Pseudomonas aeruginosa; assay: Potentiation of minocycline-induced antibacterial activity against wild type Pseudomonas aeruginosa PAO1 assessed as fold reduction in minocycline MIC at 7.5 uM incubated for 18 hrs by broth microdilution method
In short: (§2)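 Antibiotic MIC determined by CLSI broth microdilution (MHB, 5 × 10^5 CFU/mL, 18 h, 37 °C), once alone and once with a fixed concentration of the adjuvant. Potentiation is the ratio of the antibiotic MIC alone to its MIC in the presence of the adjuvant.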

[4] = system: Pseudomonas aeruginosa; assay: Potentiation of minocycline-induced antimicrobial activity against MDR/XDR Pseudomonas aeruginosa isolate 91433 devoid of GyrA Thr83Ile mutant assessed as minocycline MIC80 incubated for 18 hrs by broth microdilution method (reference value: 32 microg/ml); conditions: isolate 91433, 18 h
[5] = system: Pseudomonas aeruginosa; assay: Potentiation of moxifloxacin-induced antibacterial activity against MDR/XDR Pseudomonas aeruginosa isolate 91433 devoid of GyrA T83I mutant assessed as fold reduction in moxifloxacin MIC at 7.5 uM incubated for 18 hrs by broth microdilution method; in short: as §1
[6] = system: Pseudomonas aeruginosa; assay: Potentiation of minocycline-induced antibacterial activity against MDR/XDR Pseudomonas aeruginosa isolate PA260-97103 harboring GyrA T83I mutant assessed as fold reduction in minocycline MIC at 7.5 uM incubated for 18 hrs by broth microdilution method
[7] = system: Acinetobacter baumannii; assay: Potentiation of rifampicin-induced antibacterial activity against multidrug-resistant Acinetobacter baumannii AB027 assessed as fold reduction in rifampicin MIC at 7.5 uM incubated for 18 hrs by broth dilution method; in short: as §1
[8] = system: Pseudomonas aeruginosa; assay: Potentiation of rifampicin-induced antimicrobial activity against MDR/XDR Pseudomonas aeruginosa isolate 101885 harboring GyrA Thr83Ile mutant assessed as rifampicin MIC80 incubated for 18 hrs by broth microdilution method (reference value: 16 microg/ml); conditions: isolate 101885, 18 h
[9] = system: Pseudomonas aeruginosa; assay: Potentiation of minocycline-induced antimicrobial activity against MDR/XDR Pseudomonas aeruginosa isolate PA260-97103 harboring GyrA Thr83Ile mutant assessed as minocycline MIC50 incubated for 18 hrs by broth microdilution method (reference value: 16 microg/ml); conditions: isolate PA260-97103, 18 h
[10] = system: Pseudomonas aeruginosa; assay: Potentiation of minocycline-induced antibacterial activity against MDR/XDR Pseudomonas aeruginosa isolate PA259-96918 harboring GyrA T83I mutant assessed as fold reduction in minocycline MIC at 9 uM incubated for 18 hrs by broth microdilution method
[11] = system: Pseudomonas aeruginosa; assay: Potentiation of rifampicin-induced antibacterial activity against MDR/XDR Pseudomonas aeruginosa isolate 101885 harboring GyrA T83I mutant assessed as fold reduction in rifampicin MIC at 9 uM incubated for 18 hrs by broth microdilution method; in short: as §1
[12] = system: Pseudomonas aeruginosa; assay: Potentiation of minocycline-induced antibacterial activity against MDR/XDR Pseudomonas aeruginosa isolate 101243 devoid of GyrA T83I mutant assessed as fold reduction in minocycline MIC at 9 uM incubated for 18 hrs by broth microdilution method
[13] = system: Pseudomonas aeruginosa; assay: Antimicrobial activity against XDR Pseudomonas aeruginosa isolate PA264 infected in Galleria mellonella larvae assessed as survival rate at 50 mg/kg co-administered with 50 mg/kg rifampicin at 2 hrs post-inoculation measured after 24 hrs relative to control
In short: (§3)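 G. mellonella larvae were injected with ~5 CFU of P. aeruginosa PA264 (10 µL of 5 × 10^2 CFU/mL in PBS) and held 2 h at 37 °C. A single 10 µL injection followed: monotherapy or rifampicin + compound (25+25, 50+50 or 75+75 mg/kg), with PBS as control. Larvae kept at 37 °C were scored every 6 h to 24 h; dead = no response to touch. n = 30 (two runs of 15); Kaplan-Meier.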

[14] = system: Escherichia coli; assay: Synergistic antibacterial activity against Escherichia coli 107115 assessed as fractional inhibitory concentration index in presence of rifampicin incubated for 18 hrs by broth dilution method
In short: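 Checkerboard titration of the adjuvant against the antibiotic, run under the CLSI microdilution conditions (MHB, 5 × 10^5 CFU/mL, 18 h, 37 °C). Each agent's FIC is its MIC in combination divided by its MIC alone; FICI is the sum of the two FICs. FICI ≤0.5 was read as synergy, >0.5–4.0 as no interaction, and >4.0 as antagonism.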

[15] = system: Klebsiella pneumoniae; assay: Antimicrobial activity against Klebsiella pneumoniae 113254 incubated for 18 hrs by broth dilution method; conditions: Klebsiella pneumoniae, 113254, 18 h
In short: (§4)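 CLSI broth microdilution. Overnight cultures were adjusted to 0.5 McFarland in saline, diluted 1:50 in Mueller-Hinton broth, and inoculated at a final 5 × 10^5 CFU/mL. Compounds were tested as 2-fold serial dilutions and incubated 18 h at 37 °C. MIC was the lowest concentration with no visible turbidity, confirmed by absorbance at 590 nm.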

[16] = system: Pseudomonas aeruginosa; assay: Antimicrobial activity against XDR Pseudomonas aeruginosa isolate PA264 infected in Galleria mellonella larvae assessed as survival rate at 75 mg/kg co-administered with 75 mg/kg rifampicin at 2 hrs post-inoculation measured after 24 hrs relative to control; in short: as §3
[17] = system: Pseudomonas aeruginosa; assay: Antimicrobial activity against XDR Pseudomonas aeruginosa isolate PA264 infected in Galleria mellonella larvae assessed as survival rate at 50 mg/kg co-administered with 50 mg/kg rifampicin at 2 hrs post-inoculation measured after 18 hrs relative to control; in short: as §3
[18] = system: Pseudomonas aeruginosa; assay: Antimicrobial activity against XDR Pseudomonas aeruginosa isolate PA264 infected in Galleria mellonella larvae assessed as survival rate at 75 mg/kg co-administered with 75 mg/kg rifampicin at 2 hrs post-inoculation measured after 18 hrs relative to control; in short: as §3
[19] = system: Pseudomonas aeruginosa; assay: Potentiation of minocycline-induced antibacterial activity against wild type Pseudomonas aeruginosa PAO1 assessed as fold reduction in minocycline MIC at 4.1 uM incubated for 18 hrs by broth microdilution method; in short: as §2
[20] = system: Escherichia coli; assay: Antimicrobial activity against Escherichia coli 94474 incubated for 18 hrs by broth dilution method; conditions: Escherichia coli, 94474, 18 h; in short: as §4

COc1c(N2C[C@@H]3CCCN(CCCCCCCCCCCCO[C@@H]4[C@@H](O)[C@H](N)C[C@H](N)[C@H]4O[C@H]4O[C@H](CN)[C@@H](O)C[C@H]4N)[C@@H]3C2)c(F)cc2c(=O)c(C(=O)O)cn(C3CC3)c12.Cl.Cl.Cl.Cl.Cl
Activity [1]: 100% | fold change (FC) [2]: 4 | fold change (FC) [3]: 8 | MIC80 [4]: 1 µg/mL | fold change (FC) [5]: 16 | fold change (FC) [6]: 32 | fold change (FC) [7]: 32 | MIC80 [8]: 0.13 µg/mL | MIC50 [9]: 0.5 µg/mL

Cl.Cl.Cl.Cl.Cl.Cl.NC[C@H]1O[C@H](O[C@H]2[C@H](OCCCCCCCCCCN3CCN(Cc4cccc5ccccc45)CC3)[C@@H](O)[C@H](N)C[C@@H]2N)[C@H](N)C[C@@H]1O
fold change (FC) [10]: 64 | fold change (FC) [11]: 128 | fold change (FC) [12]: 8

Cl.Cl.Cl.Cl.Cl.NC[C@H]1O[C@H](O[C@H]2[C@H](OCCCCCCCCCCCCN3CCN(c4cc5c(cc4F)c(=O)c(C(=O)O)cn5C4CC4)CC3)[C@@H](O)[C@H](N)C[C@@H]2N)[C@H](N)C[C@@H]1O
survival at 50 mg/kg [13]: 33% | fractional inhibitory concentration index (FICI) [14]: 0.015 - 0.02 | MIC [15]: 128 µg/mL | survival at 75 mg/kg [16]: 53% | survival at 50 mg/kg [17]: 60% | survival at 75 mg/kg [18]: 87% | fold change (FC) [19]: 32 | MIC [20]: > 128 µg/mL

From ChEMBL document CHEMBL4354800, “Amphiphilic nebramine-based hybrids Rescue legacy antibiotics from intrinsic resistance in multidrug-resistant Gram-negative bacilli” (Eur J Med Chem, 2019)
